Experimental data published in ChEMBL document CHEMBL4052671, “Design, synthesis, and evaluation of DNA topoisomerase II-targeted nucleosides” (Bioorg Med Chem, 2017).
pIC50: −log10 of the molar value. Each block holds one molecule with its values, some of them ahead of it. Active and inactive are the calls of the source. No cut-off for these calls is given here.

Legend:
[1] = target: T1, DNA topoisomerase 2-alpha (Homo sapiens, UniProt P11388); test: Inhibition of recombinant human DNA topoisomerase-2alpha assessed as decrease in relaxation of supercoiled pBR322 DNA after 30 mins by ethidium bromide staining based agarose gel electrophoresis
HCT-116 = test: Growth inhibition of human HCT116 cells incubated for 48 hrs by sulforhodamine B assay; assay type: functional; conditions: HCT-116, 48 h
MKN-7 = test: Growth inhibition of human MKN7 cells incubated for 48 hrs by sulforhodamine B assay; assay type: functional; conditions: MKN-7, 48 h
NCI-H23 = test: Growth inhibition of human NCI-H23 cells incubated for 48 hrs by sulforhodamine B assay; assay type: functional; conditions: NCI-H23, 48 h
MKN-1 = test: Growth inhibition of human MKN1 cells incubated for 48 hrs by sulforhodamine B assay; assay type: functional; conditions: MKN-1, 48 h
HT-29 = test: Growth inhibition of human HT-29 cells incubated for 48 hrs by sulforhodamine B assay; assay type: functional; conditions: HT-29, 48 h
OVCAR-4 = test: Growth inhibition of human OVCAR4 cells incubated for 48 hrs by sulforhodamine B assay; assay type: functional; conditions: OVCAR-4, 48 h
SF-539 = test: Growth inhibition of human SF539 cells incubated for 48 hrs by sulforhodamine B assay; assay type: functional; conditions: SF-539, 48 h
SK-OV-3 = test: Growth inhibition of human SKOV3 cells incubated for 48 hrs by sulforhodamine B assay; assay type: functional; conditions: SK-OV-3, 48 h
RXF 631 = test: Growth inhibition of human RXF631L cells incubated for 48 hrs by sulforhodamine B assay; assay type: functional; conditions: RXF 631, 48 h
[2] = target: DNA topoisomerase 1 (Homo sapiens) (UniProt P11387); test: Inhibition of human placenta DNA topoisomerase-1 assessed as decrease in relaxation of supercoiled pUC19 DNA at 200 uM after 30 mins by ethidium bromide staining based agarose gel electrophoresis
PC-3 = test: Growth inhibition of human PC3 cells incubated for 48 hrs by sulforhodamine B assay; assay type: functional; conditions: PC-3, 48 h
[3] = Growth inhibition of human HBC5 cells incubated for 48 hrs by sulforhodamine B assay; assay type: functional; conditions: HBC5, 48 h
ACHN = test: Growth inhibition of human ACHN cells incubated for 48 hrs by sulforhodamine B assay; assay type: functional
[4] = Growth inhibition of human HBC4 cells incubated for 48 hrs by sulforhodamine B assay; assay type: functional; conditions: HBC4, 48 h
LOX IMVI = test: Growth inhibition of human LOXIMVI cells incubated for 48 hrs by sulforhodamine B assay; assay type: functional
[5] = Growth inhibition of human BSY1 cells incubated for 48 hrs by sulforhodamine B assay; assay type: functional; conditions: BSY-1, 48 h
St-4 = test: Growth inhibition of human St-4 cells incubated for 48 hrs by sulforhodamine B assay; assay type: functional; conditions: St-4, 48 h
NCI-H522 = test: Growth inhibition of human NCI-H522 cells incubated for 48 hrs by sulforhodamine B assay; assay type: functional; conditions: NCI-H522, 48 h
OVCAR-8 = test: Growth inhibition of human OVCAR8 cells incubated for 48 hrs by sulforhodamine B assay; assay type: functional; conditions: OVCAR-8, 48 h
HCT-15 = test: Growth inhibition of human HCT15 cells incubated for 48 hrs by sulforhodamine B assay; assay type: functional; conditions: HCT-15, 48 h
MKN-45 = test: Growth inhibition of human MKN45 cells incubated for 48 hrs by sulforhodamine B assay; assay type: functional; conditions: MKN-45, 48 h
SF-295 = test: Growth inhibition of human SF295 cells incubated for 48 hrs by sulforhodamine B assay; assay type: functional; conditions: SF-295, 48 h
U-251 = test: Growth inhibition of human U251 cells incubated for 48 hrs by sulforhodamine B assay; assay type: functional; conditions: U-251, 48 h
DMS-273 = test: Growth inhibition of human DMS273 cells incubated for 48 hrs by sulforhodamine B assay; assay type: functional; conditions: DMS-273, 48 h
HCC 2998 = test: Growth inhibition of human HCC2998 cells incubated for 48 hrs by sulforhodamine B assay; assay type: functional; conditions: HCC 2998, 48 h
MKN-28 = test: Growth inhibition of human MKN28 cells incubated for 48 hrs by sulforhodamine B assay; assay type: functional; conditions: MKN-28, 48 h
NCI-H460 = test: Growth inhibition of human NCI-H460 cells incubated for 48 hrs by sulforhodamine B assay; assay type: functional; conditions: NCI-H460, 48 h
OVCAR-5 = test: Growth inhibition of human OVCAR5 cells incubated for 48 hrs by sulforhodamine B assay; assay type: functional; conditions: OVCAR-5, 48 h
DU-145 = test: Growth inhibition of human DU145 cells incubated for 48 hrs by sulforhodamine B assay; assay type: functional; conditions: DU-145, 48 h
A549 = test: Growth inhibition of human A549 cells incubated for 48 hrs by sulforhodamine B assay; assay type: functional; conditions: A549, 48 h
KM12 = test: Growth inhibition of human KM12 cells incubated for 48 hrs by sulforhodamine B assay; assay type: functional; conditions: KM12, 48 h
MCF7 = test: Growth inhibition of human MCF7 cells incubated for 48 hrs by sulforhodamine B assay; assay type: functional; conditions: MCF7, 48 h
SNB-78 = test: Growth inhibition of human SNB78 cells incubated for 48 hrs by sulforhodamine B assay; assay type: functional; conditions: SNB-78, 48 h
NCI-H226 = test: Growth inhibition of human NCI-H226 cells incubated for 48 hrs by sulforhodamine B assay; assay type: functional; conditions: NCI-H226, 48 h
[6] = Growth inhibition of human […] incubated for 48 hrs by sulforhodamine B assay; assay type: functional
SNB-75 = test: Growth inhibition of human SNB75 cells incubated for 48 hrs by sulforhodamine B assay; assay type: functional; conditions: SNB-75, 48 h
SF-268 = test: Growth inhibition of human SF268 cells incubated for 48 hrs by sulforhodamine B assay; assay type: functional; conditions: SF-268, 48 h
MKN-74 = test: Growth inhibition of human MKN74 cells incubated for 48 hrs by sulforhodamine B assay; assay type: functional; conditions: MKN-74, 48 h
OVCAR-3 = test: Growth inhibition of human OVCAR3 cells incubated for 48 hrs by sulforhodamine B assay; assay type: functional; conditions: OVCAR-3, 48 h
DMS-114 = test: Growth inhibition of human DMS114 cells incubated for 48 hrs by sulforhodamine B assay; assay type: functional; conditions: DMS-114, 48 h
[7] = target: T1, DNA topoisomerase 2-alpha; test: Inhibition of recombinant human DNA topoisomerase-2alpha assessed as decrease in relaxation of supercoiled pBR322 DNA at […] after 30 mins by ethidium bromide staining based agarose gel electrophoresis relative to control
Summary of the method: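 Topo II relaxation of supercoiled pBR322 (198 ng) with 1 U enzyme, 50 mM Tris-HCl pH 8, 120 mM KCl, 10 mM MgCl2, 0.5 mM ATP, 0.5 mM DTT, drug in <10% DMSO; 37 °C for 30 min; products run on 1% agarose in TAE, ethidium-stained, scanned; supercoiled DNA area quantified.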

T1 sequence (P11388 whole entry): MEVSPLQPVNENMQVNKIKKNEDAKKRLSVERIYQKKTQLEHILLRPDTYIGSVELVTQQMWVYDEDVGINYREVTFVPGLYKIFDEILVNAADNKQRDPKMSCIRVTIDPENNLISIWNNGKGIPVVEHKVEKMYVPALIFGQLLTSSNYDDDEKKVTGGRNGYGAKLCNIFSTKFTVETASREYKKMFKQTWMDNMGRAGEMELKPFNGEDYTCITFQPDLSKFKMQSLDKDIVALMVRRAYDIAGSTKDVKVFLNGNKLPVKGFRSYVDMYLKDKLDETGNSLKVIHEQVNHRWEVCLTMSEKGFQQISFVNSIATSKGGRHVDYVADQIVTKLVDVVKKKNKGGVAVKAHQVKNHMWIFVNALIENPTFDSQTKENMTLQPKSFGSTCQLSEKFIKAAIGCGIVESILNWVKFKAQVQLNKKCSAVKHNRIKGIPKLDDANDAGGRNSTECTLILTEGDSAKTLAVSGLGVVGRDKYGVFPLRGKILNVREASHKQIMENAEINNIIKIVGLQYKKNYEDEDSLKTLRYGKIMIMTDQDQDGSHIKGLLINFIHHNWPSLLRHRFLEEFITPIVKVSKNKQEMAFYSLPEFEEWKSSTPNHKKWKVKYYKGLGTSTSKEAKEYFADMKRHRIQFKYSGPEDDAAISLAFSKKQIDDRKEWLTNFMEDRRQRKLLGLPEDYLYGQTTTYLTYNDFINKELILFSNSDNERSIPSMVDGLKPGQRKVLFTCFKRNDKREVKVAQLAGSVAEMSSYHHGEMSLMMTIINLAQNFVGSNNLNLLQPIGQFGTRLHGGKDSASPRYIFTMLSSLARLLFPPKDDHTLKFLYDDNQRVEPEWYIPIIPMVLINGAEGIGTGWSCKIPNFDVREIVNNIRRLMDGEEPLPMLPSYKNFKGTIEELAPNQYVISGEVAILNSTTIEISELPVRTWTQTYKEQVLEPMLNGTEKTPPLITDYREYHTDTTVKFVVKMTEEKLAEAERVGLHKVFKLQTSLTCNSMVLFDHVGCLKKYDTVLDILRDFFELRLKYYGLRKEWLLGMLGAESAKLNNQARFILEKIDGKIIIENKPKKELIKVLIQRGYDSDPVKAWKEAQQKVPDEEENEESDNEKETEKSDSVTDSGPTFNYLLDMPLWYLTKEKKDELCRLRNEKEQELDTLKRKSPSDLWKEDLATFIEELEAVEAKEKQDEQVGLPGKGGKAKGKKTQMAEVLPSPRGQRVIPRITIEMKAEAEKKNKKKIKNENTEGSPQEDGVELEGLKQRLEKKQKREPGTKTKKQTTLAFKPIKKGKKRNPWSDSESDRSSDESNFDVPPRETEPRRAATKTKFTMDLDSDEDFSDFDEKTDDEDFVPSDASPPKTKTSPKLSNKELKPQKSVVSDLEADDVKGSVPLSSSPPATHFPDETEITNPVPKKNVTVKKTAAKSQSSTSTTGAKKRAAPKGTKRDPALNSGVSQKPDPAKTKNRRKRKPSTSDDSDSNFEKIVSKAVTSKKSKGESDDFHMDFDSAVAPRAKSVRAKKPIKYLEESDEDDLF
DNA topoisomerase 1 (Homo sapiens), sequence (P11387 whole entry): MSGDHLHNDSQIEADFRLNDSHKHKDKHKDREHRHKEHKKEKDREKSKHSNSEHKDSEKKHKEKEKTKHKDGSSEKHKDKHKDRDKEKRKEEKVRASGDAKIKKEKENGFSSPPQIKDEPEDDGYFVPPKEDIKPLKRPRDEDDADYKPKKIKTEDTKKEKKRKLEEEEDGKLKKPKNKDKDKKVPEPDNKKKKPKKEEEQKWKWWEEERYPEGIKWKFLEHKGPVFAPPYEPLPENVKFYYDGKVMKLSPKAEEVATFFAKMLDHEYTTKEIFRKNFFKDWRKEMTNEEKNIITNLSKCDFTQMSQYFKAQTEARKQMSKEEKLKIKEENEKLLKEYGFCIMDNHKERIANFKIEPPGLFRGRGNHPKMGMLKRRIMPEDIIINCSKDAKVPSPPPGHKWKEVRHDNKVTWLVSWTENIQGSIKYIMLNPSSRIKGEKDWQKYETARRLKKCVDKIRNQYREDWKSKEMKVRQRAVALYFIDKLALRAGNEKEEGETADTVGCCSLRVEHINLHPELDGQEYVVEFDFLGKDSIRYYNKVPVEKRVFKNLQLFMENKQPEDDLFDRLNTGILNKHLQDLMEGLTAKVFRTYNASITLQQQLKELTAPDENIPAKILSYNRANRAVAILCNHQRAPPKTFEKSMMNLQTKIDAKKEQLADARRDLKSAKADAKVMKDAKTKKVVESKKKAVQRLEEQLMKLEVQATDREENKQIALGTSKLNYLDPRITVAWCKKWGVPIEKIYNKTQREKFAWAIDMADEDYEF

Structure (SMILES): COc1ccc(C[C@H]2CC(=O)O[C@@H]2CO[Si](C)(C)C(C)(C)C)cc1OC
- pIC50 [1]: 3.86

Structure (SMILES): COc1ccc(C2([C@H]3C[C@H](n4cc(C)c(=O)[nH]c4=O)O[C@@H]3CO[Si](C)(C)C(C)(C)C)SCCCS2)cc1OC
- GI50 (HCT-116): 3.63 µM
- GI50 (MKN-7): 2.29 µM
- GI50 (NCI-H23): 3.72 µM
- GI50 (MKN-1): 2.29 µM
- pIC50 [1]: 5.09
- GI50 (HT-29): 3.89 µM
- GI50 (OVCAR-4): 2.88 µM
- GI50 (SF-539): 2.19 µM
- GI50 (SK-OV-3): 5.25 µM
- GI50 (RXF 631): 4.57 µM
- inhibition [2]: inactive
- GI50 (PC-3): 2.29 µM
- GI50 [3]: 2.51 µM
- GI50 (ACHN): 2.51 µM
- GI50 [4]: 3.8 µM
- GI50 (LOX IMVI): 3.24 µM
- GI50 [5]: 1.82 µM
- GI50 (St-4): 4.47 µM
- GI50 (NCI-H522): 2.69 µM
- GI50 (OVCAR-8): 3.89 µM
- GI50 (HCT-15): 4.07 µM
- GI50 (MKN-45): 3.31 µM
- GI50 (SF-295): 3.72 µM
- GI50 (U-251): 3.8 µM
- GI50 (DMS-273): 3.8 µM
- GI50 (HCC 2998): 3.31 µM
- GI50 (MKN-28): 3.31 µM
- GI50 (NCI-H460): 3.63 µM
- GI50 (OVCAR-5): 2.88 µM
- GI50 (DU-145): 3.72 µM
- GI50 (A549): 4.68 µM
- GI50 (KM12): 4.07 µM
- GI50 (MCF7): 3.31 µM
- GI50 (SNB-78): 5.5 µM
- GI50 (NCI-H226): 2 µM
- GI50 [6]: 3.47 µM
- GI50 (SNB-75): 10 µM
- GI50 (SF-268): 6.46 µM
- GI50 (MKN-74): 3.24 µM
- GI50 (OVCAR-3): 3.72 µM
- GI50 (DMS-114): 3.31 µM

Structure (SMILES): COc1ccc(C[C@H]2C[C@@H](n3cc(C)c(=O)[nH]c3=O)O[C@@H]2CO)cc1OC
- inhibition [7]: inactive

Structure (SMILES): COc1ccc(C2([C@H]3CC(=O)O[C@@H]3CO)SCCCS2)cc1OC
- inhibition [7]: 19.8%
- pIC50 [1]: < 3.70

Structure (SMILES): COc1ccc(C[C@H]2CC(=O)O[C@@H]2CO)cc1OC
- inhibition [7]: inactive

More lines, in order of rising pIC50 [1], values ahead:

- pIC50 [1]: 4.00
Structure (SMILES): COc1ccc(C[C@H]2C[C@H](n3cc(C)c(=O)[nH]c3=O)O[C@@H]2CO[Si](C)(C)C(C)(C)C)cc1OC

- pIC50 [1]: 4.05
Structure (SMILES): COc1ccc(C[C@H]2C[C@@H](n3cc(C)c(=O)[nH]c3=O)O[C@@H]2CO[Si](C)(C)C(C)(C)C)cc1OC

- pIC50 [1]: 5.61
Structure (SMILES): Cc1cn([C@H]2C[C@H](CC3=CC(=O)C(=O)C=C3)[C@@H](CO[Si](C)(C)C(C)(C)C)O2)c(=O)[nH]c1=O
